Measurements: paper PMC10751876 (Current research in chemical biology, 2023)

Assays:
hBRD4 [1] = biological target: T1, hBRD4 (Homo sapiens, UniProt O60885); test: SPR binding to hBRD4; details: for Rmax: hBRD4, SPR fit, (locked) = as printed
[2] = system: EP1/GFP reporter parasites; test: EP1/GFP reporter flow cytometry in bloodstream parasites; assay type: cell-based, T. brucei; details: for EP1/GFP mean fluorescence intensity: 3 days
Procedure, shortened: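 Bloodstream Lister 427 L224 T. brucei (VSG3/BES7-NeoR, VSG2/BES1-PuroR) carrying an EP1/GFP reporter construct, grown in HMI-9 at 37 °C, 5% CO2. Parasites were treated 2 or 3 days, with DMSO as vehicle control. GFP mean fluorescence intensity was read by flow cytometry. Three biological replicates, SD shown; two-tailed unpaired t-test against DMSO.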

hBRD4 [3] = biological target: T1, hBRD4; test: ITC binding to hBRD4
TbBdf2 [4] = biological target: T2, TbBdf2 (Trypanosoma brucei brucei, UniProt Q38AM1); test: SPR binding to TbBdf2; set-up: species or system T. brucei; details: for Rmax: SPR fit, (locked) = as printed; for Kd: read-out: SPR KD, duplicate, standard error
T2 sequence (Q38AM1 9-123): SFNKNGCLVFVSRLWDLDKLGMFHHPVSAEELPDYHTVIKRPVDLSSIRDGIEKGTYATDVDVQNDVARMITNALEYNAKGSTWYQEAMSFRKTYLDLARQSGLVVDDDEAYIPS
Procedure, shortened: (§1)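 Purified His6-tagged bromodomain protein was labelled with DBCO-PEG4-NHS ester (3-fold molar excess, 2 h, room temperature), quenched with ethanolamine, and coupled to an azide chip at pH 4.0 (~6000 RU). Run in duplicate, standard error.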

TbBdf3 [5] = biological target: T3, TbBdf3 (Trypanosoma brucei brucei, UniProt Q383S2); test: ITC binding to TbBdf3; set-up: species or system T. brucei
T3 sequence (Q383S2 1-221): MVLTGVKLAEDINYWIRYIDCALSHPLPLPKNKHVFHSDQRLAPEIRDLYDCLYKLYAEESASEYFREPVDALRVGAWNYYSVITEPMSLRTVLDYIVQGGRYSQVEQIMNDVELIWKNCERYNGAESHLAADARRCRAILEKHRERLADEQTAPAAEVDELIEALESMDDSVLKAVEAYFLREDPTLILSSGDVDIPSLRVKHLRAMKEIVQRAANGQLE
Procedure, shortened: (§2)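 ITC at 15 °C. His6-tagged bromodomain protein was dialysed against 20 mM HEPES pH 7.5, 150 mM NaCl, 0.5 mM TCEP, 1% DMSO. Typically 2.0 mM protein was injected in 2–3 μL increments into 200 μM ligand in the cell. Baseline-corrected isotherms were fitted. Each titration was run at least twice; reported values come from single experiments with fit error.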

TbBdf3 [6] = biological target: T3, TbBdf3; test: SPR binding to TbBdf3; set-up: species or system T. brucei; details: for Rmax: TbBdf3, SPR fit, (locked) = as printed
Procedure, shortened: as §1

T. brucei parasites = test: Percent of live cells by forward and side scatter gating; assay type: cell-based; details: flow cytometry live gate
Procedure, shortened: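 Lister 427 L224 bloodstream parasites were cultured in HMI-9 at 37 °C, 5% CO2 and treated 48 h or 72 h at set concentrations, with DMSO controls. Viability is the percentage of cells falling in a live gate set on forward and side scatter by flow cytometry.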

[7] = system: bloodstream T. brucei parasites; test: Growth inhibition of bloodstream parasites; assay type: cell-based; details: Trypanosoma brucei, 48 h, read-out: GEC50 growth inhibition
Procedure, shortened: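 Lister 427 L224 bloodstream parasites were plated at 10,000 cells/ml in HMI-9 across a compound concentration series and grown 48 h at 37 °C, 5% CO2. Cells were then stained with 5 μM Sytox Orange for 15 min at 37 °C and counted by fixed-volume flow cytometry in a live/Sytox-negative gate. Dose-response metrics came from growth-rate-inhibition analysis (GRMetric).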

[8] = Solubility at ITC ligand concentration; assay type: physicochemical; details: at 200 μM, ITC assay
TbBdf2 [9] = biological target: T2, TbBdf2; test: ITC binding to TbBdf2; set-up: species or system T. brucei; details: 15 °C; n set to 1.0; single experiment, error of the fit
Procedure, shortened: as §2

[10] = system: bloodstream T. brucei parasites (procyclin protein); test: Procyclin surface protein expression, anti-EP1 flow cytometry; assay type: cell-based; details: negative control, 3 days

| Compound | Kd (hBRD4 [1]) [µM] | Rmax (hBRD4 [1]) | EP1/GFP mean fluorescence intensity ([2]; 20 μM) | hBRD4, ITC KD (hBRD4 [3]; 15 °C, n set to 1.0, single experiment, error of the fit) | Rmax (TbBdf2 [4]) | Kd (TbBdf2 [4]) [µM] | Kd (TbBdf3 [5]) [µM] | Kd (TbBdf3 [6]) [µM] | Rmax (TbBdf3 [6]) | percentage of live cells compared to DMSO controls (T. brucei parasites) | EP1/GFP mean fluorescence intensity ([2]; 5 μM) | EC50 [7] [µM] | solubility [8] | TbBdf2, ITC KD (TbBdf2 [9]) | Kd (hBRD4 [3]) [µM] | SPR binding to TbBdf3 (TbBdf3 [6]) | fold change in EP1/GFP mean fluorescence intensity compared to DMSO ([2]; 20 μM) [fold] | procyclin surface expression [10] |
| --- | --- | --- | --- | --- | --- | --- | --- | --- | --- | --- | --- | --- | --- | --- | --- | --- | --- | --- |
| COCCOCCOCCOC(=O)c1ccc(-c2cc3ncc4[nH]c(=O)n([C@H](C)c5ccccn5)c4c3cc2OC)cc1 [AP-09-191, (R)-2-(2-(2-Methoxyethoxy)ethoxy)ethyl 4-(8-methoxy-2-oxo-1-(1-(pyridin-2-yl)ethyl)-2,3-dihydro-1H-imidazo[4,5-c]quinolin-7-yl)benzoate] | 60 ± 26 | 200 (locked) RU | increased mean fluorescence intensity of GFP | No binding | 200 (locked) RU | 44 ± 31 | 22 ± 11 | 56 ± 31 | 200 (locked) RU | – | – | – | – | – | – | – | – | – |
| COc1cc2c(cc1-c1ccc(C(=O)NCCCCCCCCNC(=O)OC(C)(C)C)cc1)ncc1[nH]c(=O)n([C@H](C)c3ccccn3)c12 [AP-09-008, (R)-tert-Butyl 8-(4-(8-methoxy-2-oxo-1-(1-(pyridin-2-yl)ethyl)-2,3-dihydro-1H-imidazo[4,5-c]quinolin-7-yl)benzamido)octylcarbamate] | 6.1 ± 3.6 | 14.2 ± 1.8 RU | – | – | 27.1 ± 1.2 RU | 1.68 ± 0.34 | – | 1.43 ± 0.32 | 36.9 ± 1.9 RU | significantly lower | strong increase | 1.27 ± 0.046 | insolubility | – | – | – | – | – |
| COc1cc2c(N[C@H](C)c3ccccn3)c(C(=O)NCCCCCCN)cnc2cc1-c1c(C)noc1C [AP-08-188, N-(6-Aminohexyl)-7-(3,5-dimethylisoxazol-4-yl)-6-methoxy-4-((R)-1-(pyridin-2-yl)ethylamino)quinoline-3-carboxamide] | 0.29 ± 0.17 | 135 ± 27 RU | – | – | 85 ± 35 RU | 45 ± 31 | 87 ± 21 | 30 ± 21 | 143 ± 51 RU | significantly lower | highest | 1.74 ± 0.044 | – | No binding | 0.68 ± 0.15 | weak binding | – | – |
| NCCCCCCNC(=O)c1ccccc1.O=C(O)C(F)(F)F [AP-08-190, N-(6-aminohexyl)benzamide 2,2,2-trifluoroacetate] | – | – | – | – | – | – | – | – | – | – | – | – | – | – | – | – | 1.2 | Neither DMSO nor the control compound AP-08-190 increased procyclin surface expression |
